Paper PMC5073817 (ACS chemical neuroscience, 2016)
“Also recorded” adds a separate entry of the source. Like-named read-outs stand apart in the source and are kept apart here. Marks after values point to notes of the source that are not given here.

Assays:
[1] = tested on: mGlu2 coexpressed with mGlu4; conditions: cited from earlier work
6-OHDA lesion models = conditions: various 6-OHDA lesion models; cited from earlier work
[2] = tested on: unilateral 6-OHDA lesion forelimb asymmetry; assay: 6-OHDA lesion-induced forelimb asymmetry; assay type: in vivo, rats
human mGlu4 = human mGlu4 (Homo sapiens, UniProt Q14833); assay: Gqi5-mediated calcium mobilization assay, human mGlu4/Gqi5/CHO cells; assay type: cell-based; conditions: absence of glutamate
rat mGlu4 = rat mGlu4 (Rattus norvegicus, UniProt P31423); assay: GIRK/thallium flux assay, rat mGlu4/HEK/GIRK cells; assay type: cell-based
Summary of the method: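 Polyclonal HEK/GIRK cells stably expressing rat mGlu4 (pIRESpuro3, puromycin-selected) were loaded with 330 nM final FluoZin-2 AM in HBSS/20 mM HEPES pH 7.4 for 1 h at room temperature. Thallium flux was read kinetically at room temperature. EC50 came from four-parameter logistic fits; three determinations in triplicate, mean ± SEM.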

mGlu2/4 heteromers = mGlu2/4 heteromers (Rattus norvegicus, UniProt P31423); assay: CODA-RET assay, mGlu4_L1/mGlu2_L2; assay type: cell-based; conditions: for max response (BRET) in presence of PAM: L-AP4; for potentiation of L-AP4 responses: mGlu4_L1 and mGlu2_L2 coexpressed
Summary of the method: (§1)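 HEK-293T cells were PEI-transfected with HA-tagged rat mGlu constructs bearing luciferase fragments, plus Gαi-mVenus, Gβ1 and Gγ2. Plasmid ratios were 4:4:1:1:1 for mGlu4-L1/mGlu4-L2 homomers and 4:8:1:1:1 for mGlu4-L1/mGlu2-L2 heteromers. At 48 h, about 200 000 cells/well in PBS were stimulated 5 min at 37 °C with L-AP4 with or without increasing compound. Coelenterazine H (5 µM) was added, read 2 min later; BRET ratio = 510–540 nm over 485 nm.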

[3] = cited from earlier work
[4] = Plasma and brain exposure time course after 30 mg/kg dose; assay type: in vivo; conditions: rat
mGlu2/4 = assay: Glutamate concentration-response curve shift in cells expressing mGlu2 and mGlu4; assay type: cell-based, rat; conditions: for effect on the glutamate CRC: cells expressing mGlu2 and mGlu4; for glutamate pEC50 in presence of PAM / fold shift of glutamate CRC: mGlu2/4 cells
[5] = tested on: rotarod motor performance; assay: Rotarod test; assay type: in vivo, rats; conditions: doses up to 100 mg/kg p.o., tested 30 min later
Summary of the method: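 Rats were pre-trained on the rotarod, then given vehicle or test compound at 10, 30, 56.6 or 100 mg/kg p.o. (10 mL/kg). Motor performance was tested 30 min after dosing.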

mGlu4 = mGlu4 (Rattus norvegicus, UniProt P31423); assay: Glutamate concentration-response curve shift in cells expressing mGlu4 alone; assay type: cell-based; conditions: for glutamate pEC50 in presence of PAM / fold shift of glutamate CRC: mGlu4 alone
mGlu4 homomers = mGlu4 homomers (Rattus norvegicus, UniProt P31423); assay: CODA-RET assay, mGlu4_L1/mGlu4_L2; assay type: cell-based; conditions: for max response (BRET) in presence of PAM: mGlu4_L1/mGlu4_L2, L-AP4; for potentiation of L-AP4 responses: mGlu4 labeled with L1 or L2
Summary of the method: as §1

[6] = tested on: haloperidol-induced catalepsy; assay: Haloperidol-induced catalepsy; assay type: in vivo, Sprague–Dawley rats; conditions: oral, catalepsy assessed 30 min after dosing
[7] = tested on: haloperidol-induced catalepsy; conditions: 56.6 mg/kg p.o.; previously demonstrated; cited from earlier work
[8] = CODA-RET, labeled mGlu2 and mGlu4 coexpressed

mGlu2/4 heteromers, sequence (P31423 33-912): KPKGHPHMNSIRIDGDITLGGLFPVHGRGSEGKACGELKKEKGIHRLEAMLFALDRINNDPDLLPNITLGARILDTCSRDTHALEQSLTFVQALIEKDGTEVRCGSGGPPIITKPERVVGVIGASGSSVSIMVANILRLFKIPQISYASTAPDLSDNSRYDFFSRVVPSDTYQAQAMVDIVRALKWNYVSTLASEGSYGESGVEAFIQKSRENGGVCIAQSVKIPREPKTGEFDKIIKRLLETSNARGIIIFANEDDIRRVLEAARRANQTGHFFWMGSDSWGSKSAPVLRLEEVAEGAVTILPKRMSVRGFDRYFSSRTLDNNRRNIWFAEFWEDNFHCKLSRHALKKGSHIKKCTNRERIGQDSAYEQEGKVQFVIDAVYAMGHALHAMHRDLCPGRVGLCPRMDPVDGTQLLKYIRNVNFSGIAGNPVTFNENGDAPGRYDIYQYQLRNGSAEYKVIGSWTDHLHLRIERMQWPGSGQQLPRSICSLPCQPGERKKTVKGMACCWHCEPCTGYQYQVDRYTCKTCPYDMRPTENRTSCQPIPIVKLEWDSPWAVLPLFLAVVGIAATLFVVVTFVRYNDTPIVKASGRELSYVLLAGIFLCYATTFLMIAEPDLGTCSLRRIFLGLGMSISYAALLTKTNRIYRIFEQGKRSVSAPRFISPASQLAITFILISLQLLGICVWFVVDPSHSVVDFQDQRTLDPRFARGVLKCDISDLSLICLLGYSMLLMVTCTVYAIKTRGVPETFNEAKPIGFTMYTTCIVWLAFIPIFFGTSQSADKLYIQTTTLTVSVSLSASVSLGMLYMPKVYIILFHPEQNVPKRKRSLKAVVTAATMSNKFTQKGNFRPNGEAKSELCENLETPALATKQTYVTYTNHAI
mGlu2/4 heteromers, sequence (P31421 19-872 partner): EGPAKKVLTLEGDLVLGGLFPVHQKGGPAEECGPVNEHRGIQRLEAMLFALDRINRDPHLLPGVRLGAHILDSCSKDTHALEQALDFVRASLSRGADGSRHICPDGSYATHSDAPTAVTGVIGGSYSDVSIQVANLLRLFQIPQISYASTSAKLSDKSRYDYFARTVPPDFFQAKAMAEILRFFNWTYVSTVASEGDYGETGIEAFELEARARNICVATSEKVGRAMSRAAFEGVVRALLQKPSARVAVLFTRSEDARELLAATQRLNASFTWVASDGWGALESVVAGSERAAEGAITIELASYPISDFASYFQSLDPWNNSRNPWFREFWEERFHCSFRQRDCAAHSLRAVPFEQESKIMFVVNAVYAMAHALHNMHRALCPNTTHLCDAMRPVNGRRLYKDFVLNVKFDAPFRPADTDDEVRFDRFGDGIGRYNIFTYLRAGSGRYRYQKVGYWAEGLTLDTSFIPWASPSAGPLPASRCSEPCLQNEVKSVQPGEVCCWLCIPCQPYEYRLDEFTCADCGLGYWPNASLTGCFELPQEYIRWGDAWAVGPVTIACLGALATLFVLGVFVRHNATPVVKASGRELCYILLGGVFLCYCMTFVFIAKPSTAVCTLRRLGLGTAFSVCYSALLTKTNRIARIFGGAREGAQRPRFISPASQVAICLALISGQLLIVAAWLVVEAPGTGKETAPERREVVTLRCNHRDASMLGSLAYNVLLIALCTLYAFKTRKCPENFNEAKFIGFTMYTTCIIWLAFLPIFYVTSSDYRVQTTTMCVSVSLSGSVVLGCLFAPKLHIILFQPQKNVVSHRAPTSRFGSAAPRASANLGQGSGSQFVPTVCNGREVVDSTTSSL
rat mGlu4, sequence (P31423 33-912): as the sequence (P31423 33-912) above
mGlu4 homomers, sequence (P31423 33-912): as above
mGlu4 homomers, sequence (P31423 33-912): as above
mGlu4, sequence (P31423 33-912): as above
human mGlu4, sequence (Q14833 33-912): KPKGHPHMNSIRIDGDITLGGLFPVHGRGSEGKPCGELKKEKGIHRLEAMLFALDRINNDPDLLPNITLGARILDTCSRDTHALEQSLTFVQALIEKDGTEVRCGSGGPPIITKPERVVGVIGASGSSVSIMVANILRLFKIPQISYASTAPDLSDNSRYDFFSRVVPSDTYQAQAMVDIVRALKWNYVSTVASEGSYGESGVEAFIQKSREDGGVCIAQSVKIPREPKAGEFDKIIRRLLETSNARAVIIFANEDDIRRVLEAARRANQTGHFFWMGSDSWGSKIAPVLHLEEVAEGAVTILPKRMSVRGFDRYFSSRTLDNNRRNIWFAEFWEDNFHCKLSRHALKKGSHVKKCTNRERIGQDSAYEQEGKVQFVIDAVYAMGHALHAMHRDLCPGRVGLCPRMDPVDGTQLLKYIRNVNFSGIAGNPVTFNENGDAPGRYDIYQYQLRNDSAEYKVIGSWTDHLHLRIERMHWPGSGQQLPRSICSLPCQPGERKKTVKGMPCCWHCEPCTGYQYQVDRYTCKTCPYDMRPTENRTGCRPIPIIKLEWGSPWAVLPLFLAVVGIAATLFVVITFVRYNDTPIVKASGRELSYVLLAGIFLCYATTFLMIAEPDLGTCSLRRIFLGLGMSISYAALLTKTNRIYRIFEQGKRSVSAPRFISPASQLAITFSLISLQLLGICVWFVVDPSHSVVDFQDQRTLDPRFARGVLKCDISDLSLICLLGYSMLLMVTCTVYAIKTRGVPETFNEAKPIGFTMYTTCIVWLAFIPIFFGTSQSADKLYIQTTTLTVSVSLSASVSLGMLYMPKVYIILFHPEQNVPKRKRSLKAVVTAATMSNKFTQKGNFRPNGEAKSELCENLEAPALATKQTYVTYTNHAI

For `O=C(Nc1cc(Cl)cc(Cl)c1)[C@H]1CCCC[C@H]1C(=O)O` [VU0155041], the “potentiation when mGlu2 and mGlu4 are coexpressed” value [1] is given as “induce potentiation regardless of mGlu2 expression”.
In the case of `Cc1ccnc(Nc2nc(-c3cn[nH]c3)c(C)s2)n1` [ADX88178], the “potentiation of the effects of subthreshold doses of L-DOPA” value (6-OHDA lesion models) is given as “potentiate the effects of subthreshold doses of L-DOPA”.
In the case of `N[C@@H](Cc1ccc(O)c(O)c1)C(=O)O` [L-DOPA], the “reversal of forelimb asymmetry” value ([2]; 0.75 mg/kg alone) is reported as “inactive alone” and the “reversal of forelimb asymmetry” value ([2]; 2.5 mg/kg dose) is reported as “completely reversed motor deficits”.
With `Fc1ccc(Nc2n[nH]c3cccnc23)cc1Cl` [VU0418506, N-(3-chloro-4-fluorophenyl)-1H-pyrazolo[4,3-b]pyridin-3-amine] the “direct allosteric agonist activity (compound added alone)” value (human mGlu4) was “does not exhibit direct allosteric agonist activity; also recorded: does not elicit activity in this assay in the absence of glutamate”, the EC50 (rat mGlu4) was 46.6 nM and the “pEC50 (PAM potency)” value (rat mGlu4; rat mGlu4, GIRK/thallium flux, mean ± SEM) was 7.34 ± 0.04. For the same compound, the EC50 (rat mGlu4; read-out: EC50 (PAM potency), rat mGlu4, GIRK/thallium flux) was 46 nM, the “max response (BRET) in presence of PAM” value (mGlu2/4 heteromers; [8]) was 0.021 ± 0.002 and the “potentiation of L-AP4 responses” value (mGlu2/4 heteromers) was “unable to potentiate L-AP4 responses”. For the same compound, the brain penetration [3] was “good brain penetration”, the “time after dosing for which sustained plasma and brain levels were observed” value [4] was “at least 6 h” and the “effect on the glutamate CRC” value (mGlu2/4) was “no effect on the glutamate CRC”. The “glutamate pEC50 in presence of PAM” value (mGlu2/4; PAM concentration −5.5 (log)) was 6.02 ± 0.02, the “glutamate pEC50 in presence of PAM” value (mGlu2/4; PAM concentration −6.5 (log)) was 5.89 ± 0.07 and the “glutamate pEC50 in presence of PAM” value (mGlu2/4; PAM concentration −7 (log)) was 5.87 ± 0.05. For the same compound, the “glutamate pEC50 in presence of PAM” value (mGlu2/4; PAM concentration −8 (log)) was 5.86 ± 0.08, the “impairment of rotorod performance” value [5] was “did not observe any impairment” and the “potentiation of glutamate response” value (mGlu4; cells only expressing mGlu4) was “induced significant potentiation”. For the same compound, the “glutamate pEC50 in presence of PAM” value (mGlu4; PAM concentration −5 (log)) was 5.87 ± 0.13 ^b, the “glutamate pEC50 in presence of PAM” value (mGlu4; PAM concentration −5.5 (log)) was 6.07 ± 0.21 ^b and the “glutamate pEC50 in presence of PAM” value (mGlu4; PAM concentration −6 (log)) was 5.93 ± 0.12 ^b. The “glutamate pEC50 in presence of PAM” value (mGlu4; PAM concentration −6.5 (log)) was 5.67 ± 0.14 ^b, the “glutamate pEC50 in presence of PAM” value (mGlu4; PAM concentration −7 (log)) was 5.55 ± 0.17 ^b and the “glutamate pEC50 in presence of PAM” value (mGlu4; PAM concentration −8 (log)) was 5.08 ± 0.07. For the same compound, the “max response (BRET) in presence of PAM” value (mGlu4 homomers; CODA-RET) was 0.047 ± 0.0004, the “potentiation of L-AP4 responses” value (mGlu4 homomers) was “able to potentiate responses” and the “doses with significant activity in reversing catalepsy” value [6] was at least 3 mg/kg. The “reversal of forelimb asymmetry” value ([2]; 3 mg/kg VU0418506 combined with 0.75 mg/kg L-DOPA) was “statistically significant efficacy”, the “reversal of forelimb asymmetry” value ([2]; 3 mg/kg alone) was “inactive alone” and the “reversal of forelimb asymmetry” value ([2]; 10 mg/kg administered alone, assessed after 30 min) was “statistically significant reversals of forelimb asymmetry”. The “reversal of forelimb asymmetry” value ([2]; 30 mg/kg administered alone, assessed after 30 min) was “statistically significant reversals of forelimb asymmetry”.
For `Cc1cc(C)n(-c2cc(NC(=O)CN3CCN(C)CC3)nc(-c3ccco3)n2)n1` [compound 23, N-(6-(3,5-dimethyl-1H–pyrazol-1-yl)-2-(furan-2-yl)-pyrimidin-4-yl)-2-(4-methylpiperazin-1-yl)acetamide], the “reversal of haloperidol-induced catalepsy (positive control)” value [7] is listed as “robust reversal of haloperidol-induced catalepsy”.
With `NC(=O)[C@@H]1CCCC[C@@H]1C(=O)Nc1ccc(Cl)c(Cl)c1` [Lu AF21934] the “max response (BRET) in presence of PAM” value (mGlu2/4 heteromers; [8]) was 0.032 ± 0.004, the “L-AP4 pEC50 in presence of PAM” value (mGlu2/4 heteromers; CODA-RET, labeled mGlu2 and mGlu4 coexpressed, mean ± SEM) was 7.66 ± 0.11 and the “potentiation of L-AP4 responses” value (mGlu2/4 heteromers) was “able to potentiate responses”. For the same compound, the “potentiation when mGlu2 and mGlu4 are coexpressed” value [1] was “induce potentiation regardless of mGlu2 expression”, the “effect on the glutamate CRC” value (mGlu2/4) was “induced a leftward shift in the glutamate CRC” and the “fold shift of glutamate CRC” value (mGlu2/4; PAM concentration −4.5 (log)) was 3.2 ± 0.07. For the same compound, the “glutamate pEC50 in presence of PAM” value (mGlu2/4; PAM concentration −4.5 (log)) was 6.41 ± 0.08 ^b, the “fold shift of glutamate CRC” value (mGlu2/4; PAM concentration −5 (log)) was 2.8 ± 0.07 ^c and the “glutamate pEC50 in presence of PAM” value (mGlu2/4; PAM concentration −5 (log)) was 6.36 ± 0.08 ^b. The “fold shift of glutamate CRC” value (mGlu2/4; PAM concentration −5.5 (log)) was 2.4 ± 0.13 ^c, the “glutamate pEC50 in presence of PAM” value (mGlu2/4; PAM concentration −5.5 (log)) was 6.29 ± 0.06 ^b and the “fold shift of glutamate CRC” value (mGlu2/4; PAM concentration −6 (log)) was 1.7 ± 0.04. The “glutamate pEC50 in presence of PAM” value (mGlu2/4; PAM concentration −6 (log)) was 6.13 ± 0.09 ^b, the “fold shift of glutamate CRC” value (mGlu2/4; PAM concentration −6.5 (log)) was 1.2 ± 0.05 ^c and the “glutamate pEC50 in presence of PAM” value (mGlu2/4; PAM concentration −6.5 (log)) was 6.00 ± 0.09 ^b. The “fold shift of glutamate CRC” value (mGlu2/4; PAM concentration −7 (log)) was 1.2 ± 0.07, the “glutamate pEC50 in presence of PAM” value (mGlu2/4; PAM concentration −7 (log)) was 5.99 ± 0.06 and the “fold shift of glutamate CRC” value (mGlu2/4; PAM concentration −8 (log)) was 1.0 ± 0.07. The “glutamate pEC50 in presence of PAM” value (mGlu2/4; PAM concentration −8 (log)) was 5.91 ± 0.11, the “fold shift of glutamate CRC” value (mGlu4; PAM concentration −4.5 (log)) was 4.2 ± 0.42 and the “glutamate pEC50 in presence of PAM” value (mGlu4; PAM concentration −4.5 (log)) was 5.43 ± 0.08 ^b. The “fold shift of glutamate CRC” value (mGlu4; PAM concentration −5 (log)) was 3.8 ± 0.21 ^c, the “glutamate pEC50 in presence of PAM” value (mGlu4; PAM concentration −5 (log)) was 5.39 ± 0.06 ^b and the “fold shift of glutamate CRC” value (mGlu4; PAM concentration −5.5 (log)) was 3.2 ± 0.28 ^c. For the same compound, the “glutamate pEC50 in presence of PAM” value (mGlu4; PAM concentration −5.5 (log)) was 5.32 ± 0.07 ^b, the “fold shift of glutamate CRC” value (mGlu4; PAM concentration −6 (log)) was 2.1 ± 0.17 and the “glutamate pEC50 in presence of PAM” value (mGlu4; PAM concentration −6 (log)) was 5.14 ± 0.07 ^b. For the same compound, the “fold shift of glutamate CRC” value (mGlu4; PAM concentration −6.5 (log)) was 1.6 ± 0.09 ^c, the “glutamate pEC50 in presence of PAM” value (mGlu4; PAM concentration −6.5 (log)) was 5.00 ± 0.04 ^b and the “fold shift of glutamate CRC” value (mGlu4; PAM concentration −7 (log)) was 1.5 ± 0.12. For the same compound, the “glutamate pEC50 in presence of PAM” value (mGlu4; PAM concentration −7 (log)) was 4.99 ± 0.07 ^b, the “fold shift of glutamate CRC” value (mGlu4; PAM concentration −8 (log)) was 1.1 ± 0.03 and the “glutamate pEC50 in presence of PAM” value (mGlu4; PAM concentration −8 (log)) was 4.85 ± 0.03. The “max response (BRET) in presence of PAM” value (mGlu4 homomers; CODA-RET) was 0.050 ± 0.003, the “L-AP4 pEC50 in presence of PAM” value (mGlu4 homomers; CODA-RET, mGlu4_L1/mGlu4_L2, mean ± SEM) was 7.70 ± 0.01 and the “potentiation of L-AP4 responses” value (mGlu4 homomers) was “able to potentiate responses”. The “potentiation of the effects of subthreshold doses of L-DOPA” value (6-OHDA lesion models) was “potentiate the effects of subthreshold doses of L-DOPA”.
